Measured values as given in ChEMBL document CHEMBL5724801, “EUbOPEN Chemogenomics Library - Multiplex” (2024).
Values joined by “and” are separate entries in the source; they are usually repeats but may differ in a detail not shown here. Equal values may be shown once.

Test system: HEK-293T
Assay: Multiplex assay against HEK293T
Assay type: toxicity, cell-based
Conditions: human
Summary of the method: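 At seeding, live cells were stained with Hoechst33342, BioTracker Green Microtubule Cytoskeleton Dye, MitoTracker Red and Annexin V Alexa Fluor 680. After compound addition they were imaged on a CQ1 microscope at 37°C and 5% CO2, and CellPathfinder machine-learning gating sorted them into Hoechst high-intensity objects or normal cells, with normal cells further split into healthy, pyknosed or fragmented nuclei and pyknosed cells into mitotic or apoptotic. Tubulin, mitochondrial-mass and membrane-permeability phenotypes are given as per cents of cells with healthy nuclei.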

[1] = 12 h, 1 µM, compound concentration 1 uM
[2] = 12 h, 10 µM, compound concentration 10 uM
[3] = 24 h, 1 µM, compound concentration 1 uM
[4] = 24 h, 10 µM, compound concentration 10 uM
[5] = 48 h, 1 µM, compound concentration 1 uM
[6] = 48 h, 10 µM, compound concentration 10 uM

SMILES: Cc1ccc(C(C)(O)c2nc3ccccc3s2)c(C)c1 (stereo not drawn)
- Population Apoptotic (%) [1]: 30% and 41%
- Population Healthy Nuclei (%) [1]: 72% and 79%
- Population Hoechst High Intensity Objects (%) [1]: 4% and 5%
- Population Membrane Permeable-Phenotype (%) [1]: 1% and 0%
- Population Mitochondria Different-Phenotype (%) [1]: 36% and 63%
- Population Mitotic Cells (%) [1]: 70% and 58%
- Population Normal (%) [1]: 95% and 94%
- Population Pyknosed Nuclei (%) [1]: 8% and 16%
- Population Tubulin-Different-Phenotype (%) [1]: 30% and 25%
- Total Cell Count [1]: 483 and 308
- Population Apoptotic (%) [2]: 56% and 36%
- Population Fragmented Nuclei (%) [2]: 5% and 7%
- Population Healthy Nuclei (%) [2]: 82% and 78%
- Population Hoechst High Intensity Objects (%) [2]: 8% and 7%
- Population Membrane Permeable-Phenotype (%) [2]: 0%
- Population Mitochondria Different-Phenotype (%) [2]: 62% and 72%
- Population Mitotic Cells (%) [2]: 43% and 63%
- Population Normal (%) [2]: 91% and 92%
- Population Pyknosed Nuclei (%) [2]: 12% and 13%
- Population Tubulin-Different-Phenotype (%) [2]: 44% and 25%
- Total Cell Count [2]: 412 and 318
- Population Apoptotic (%) [3]: 26% and 32%
- Population Fragmented Nuclei (%) [3]: 18% and 6%
- Population Healthy Nuclei (%) [3]: 73% and 85%
- Population Hoechst High Intensity Objects (%) [3]: 3%
- Population Membrane Permeable-Phenotype (%) [3]: 1% and 0%
- Population Mitochondria Different-Phenotype (%) [3]: 15% and 36%
- Population Mitotic Cells (%) [3]: 73% and 67%
- Population Normal (%) [3]: 96%
- Population Pyknosed Nuclei (%) [3]: 8% and 7%
- Population Tubulin-Different-Phenotype (%) [3]: 11% and 16%
- Total Cell Count [3]: 645 and 447
- Population Apoptotic (%) [4]: 28% and 36%
- Population Fragmented Nuclei (%) [4]: 6% and 10%
- Population Healthy Nuclei (%) [4]: 82% and 78%
- Population Hoechst High Intensity Objects (%) [4]: 8% and 6%
- Population Membrane Permeable-Phenotype (%) [4]: 0%
- Population Mitochondria Different-Phenotype (%) [4]: 42% and 63%
- Population Mitotic Cells (%) [4]: 71% and 63%
- Population Normal (%) [4]: 91% and 93%
- Population Pyknosed Nuclei (%) [4]: 11% and 10%
- Population Tubulin-Different-Phenotype (%) [4]: 34% and 23%
- Total Cell Count [4]: 487 and 379
- Population Apoptotic (%) [5]: 17% and 34%
- Population Fragmented Nuclei (%) [5]: 20% and 13%
- Population Healthy Nuclei (%) [5]: 73% and 78%
- Population Hoechst High Intensity Objects (%) [5]: 2% and 3%
- Population Membrane Permeable-Phenotype (%) [5]: 1%
- Population Mitochondria Different-Phenotype (%) [5]: 15% and 22%
- Population Mitotic Cells (%) [5]: 82% and 65%
- Population Normal (%) [5]: 97% and 96%
- Population Pyknosed Nuclei (%) [5]: 5% and 8%
- Population Tubulin-Different-Phenotype (%) [5]: 12% and 11%
- Total Cell Count [5]: 964 and 621
- Population Apoptotic (%) [6]: 33% and 50%
- Population Fragmented Nuclei (%) [6]: 14% and 13%
- Population Healthy Nuclei (%) [6]: 76% and 80%
- Population Hoechst High Intensity Objects (%) [6]: 2% and 3%
- Population Membrane Permeable-Phenotype (%) [6]: 0% and 1%
- Population Mitochondria Different-Phenotype (%) [6]: 28% and 33%
- Population Mitotic Cells (%) [6]: 66% and 50%
- Population Normal (%) [6]: 97% and 96%
- Population Pyknosed Nuclei (%) [6]: 9% and 5%
- Population Tubulin-Different-Phenotype (%) [6]: 18% and 13%
- Total Cell Count [6]: 713 and 508

SMILES: COCCn1c(C)c(C)s/c1=N\C(=O)C1C(C)(C)C1(C)C
- Population Apoptotic (%) [1]: 37% and 41%
- Population Fragmented Nuclei (%) [1]: 10% and 5%
- Population Healthy Nuclei (%) [1]: 77% and 82%
- Population Hoechst High Intensity Objects (%) [1]: 6% and 4%
- Population Membrane Permeable-Phenotype (%) [1]: 0%
- Population Mitochondria Different-Phenotype (%) [1]: 45% and 77%
- Population Mitotic Cells (%) [1]: 62% and 58%
- Population Normal (%) [1]: 93% and 95%
- Population Pyknosed Nuclei (%) [1]: 12%
- Population Tubulin-Different-Phenotype (%) [1]: 29% and 26%
- Total Cell Count [1]: 335 and 304
- Population Apoptotic (%) [2]: 77% and 53%
- Population Healthy Nuclei (%) [2]: 52% and 75%
- Population Hoechst High Intensity Objects (%) [2]: 18% and 11%
- Population Membrane Permeable-Phenotype (%) [2]: 0%
- Population Mitochondria Different-Phenotype (%) [2]: 91% and 72%
- Population Mitotic Cells (%) [2]: 22% and 46%
- Population Normal (%) [2]: 81% and 88%
- Population Pyknosed Nuclei (%) [2]: 13% and 16%
- Population Tubulin-Different-Phenotype (%) [2]: 67% and 38%
- Population Apoptotic (%) [3]: 19% and 35%
- Population Fragmented Nuclei (%) [3]: 7% and 8%
- Population Healthy Nuclei (%) [3]: 81%
- Population Hoechst High Intensity Objects (%) [3]: 4% and 7%
- Population Membrane Permeable-Phenotype (%) [3]: 0%
- Population Mitochondria Different-Phenotype (%) [3]: 26% and 47%
- Population Mitotic Cells (%) [3]: 80% and 64%
- Population Normal (%) [3]: 95% and 92%
- Population Pyknosed Nuclei (%) [3]: 11% and 10%
- Population Tubulin-Different-Phenotype (%) [3]: 20% and 17%
- Total Cell Count [3]: 447 and 383
- Population Apoptotic (%) [4]: 71% and 45%
- Population Fragmented Nuclei (%) [4]: 30% and 11%
- Population Healthy Nuclei (%) [4]: 61% and 75%
- Population Hoechst High Intensity Objects (%) [4]: 15% and 7%
- Population Membrane Permeable-Phenotype (%) [4]: 0%
- Population Mitochondria Different-Phenotype (%) [4]: 53% and 62%
- Population Mitotic Cells (%) [4]: 28% and 54%
- Population Normal (%) [4]: 84% and 92%
- Population Pyknosed Nuclei (%) [4]: 8% and 13%
- Population Tubulin-Different-Phenotype (%) [4]: 36% and 30%
- Population Apoptotic (%) [5]: 20% and 45%
- Population Fragmented Nuclei (%) [5]: 13% and 11%
- Population Healthy Nuclei (%) [5]: 75% and 81%
- Population Hoechst High Intensity Objects (%) [5]: 3%
- Population Membrane Permeable-Phenotype (%) [5]: 0%
- Population Mitochondria Different-Phenotype (%) [5]: 22% and 31%
- Population Mitotic Cells (%) [5]: 79% and 55%
- Population Normal (%) [5]: 96% and 97%
- Population Pyknosed Nuclei (%) [5]: 11% and 7%
- Population Tubulin-Different-Phenotype (%) [5]: 14% and 12%
- Total Cell Count [5]: 649 and 567
- Population Apoptotic (%) [6]: 60% and 38%
- Population Fragmented Nuclei (%) [6]: 18% and 13%
- Population Healthy Nuclei (%) [6]: 73% and 79%
- Population Hoechst High Intensity Objects (%) [6]: 2% and 4%
- Population Membrane Permeable-Phenotype (%) [6]: 2% and 0%
- Population Mitochondria Different-Phenotype (%) [6]: 30% and 46%
- Population Mitotic Cells (%) [6]: 40% and 61%
- Population Normal (%) [6]: 97% and 95%
- Population Pyknosed Nuclei (%) [6]: 8% and 6%
- Population Tubulin-Different-Phenotype (%) [6]: 31% and 24%
- Total Cell Count [6]: 191 and 493
